Assay results from ChEMBL document CHEMBL1795208 (J Med Chem, 2011).

Experiments:
Type in all cases: functional, cell-based
SK-MEL-28 = experiment: Antiproliferative activity against human SK-MEL-28 cells after 72 hrs by MTS/PMS assay; settings: SK-MEL-28, 72 h
Procedure, shortened: (§1)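 Cells kept in Advanced DMEM/F12 (1:1) with non-essential amino acids, 2 mM L-glutamine, penicillin, streptomycin and 10% FBS at 37 °C, 5% CO2. Seeded at 2000/well, attached overnight. Compound added in DMSO across a concentration range (1% DMSO final) for 72 h. Viable cells read by MTS/PMS and normalized to 1% DMSO controls (100%). IC50 taken from separate triplicate experiments.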

B16-F10 = experiment: Antiproliferative activity against mouse B16F10 cells after 72 hrs by MTS/PMS assay; settings: B16-F10, 72 h; procedure, shortened: as §1
[1] = Antiproliferative activity against human MDA1986 cells after 72 hrs by MTS/PMS assay; settings: MDA1986, 72 h; procedure, shortened: as §1
[2] = Antiproliferative activity against human JMAR cells after 72 hrs by MTS/PMS assay; procedure, shortened: as §1
SK-BR-3 = experiment: Antiproliferative activity against human SKBR3 cells expressing HER2 after 72 hrs by MTS/PMS assay; settings: SK-BR-3, 72 h; procedure, shortened: as §1
[3] = Antiproliferative activity against human androgen-independent PC3MM2 cells after 72 hrs by MTS/PMS assay; settings: PC3MM2, 72 h; procedure, shortened: as §1
MCF7 = experiment: Antiproliferative activity against human MCF7 cells expressing estrogen receptor after 72 hrs by MTS/PMS assay; settings: MCF7, 72 h; procedure, shortened: as §1
[4] = Antiproliferative activity against human androgen-dependent LNCaP-LN3 cells after 72 hrs by MTS/PMS assay; settings: LNCaP-LN3, 72 h; procedure, shortened: as §1

Structure (SMILES) | IC50 (SK-MEL-28) | IC50 (B16-F10) | IC50 [1] | IC50 [2] | IC50 (SK-BR-3) | IC50 [3] | IC50 (MCF7) | IC50 [4]
COc1cccc(-c2cc(C(=O)Nc3cc4ccc(OC5CC(C)C[C@@H](O)[C@H]5O)c(C)c4oc3=O)ccc2OC)c1 (stereo partly drawn) | 11.4 µM | 2.5 µM | 6.74 µM | 2.73 µM | > 100 µM | 4.09 µM | > 100 µM | 1.14 µM
COc1cccc(-c2cc(C(=O)Nc3cc4ccc(O[C@@H]5OC[C@@H](O)[C@H]5O)c(OC)c4oc3=O)ccc2OC)c1 | 6.41 µM | 1.3 µM | 5.73 µM | 2.71 µM | 7.57 µM | 10.6 µM | 11.7 µM | 2.6 µM
COc1cccc(-c2cc(C(=O)Nc3cc4ccc(OC5CCCN(C)C5)c(OC)c4oc3=O)ccc2OC)c1 (stereo not drawn) | 7.14 µM | 1.51 µM | 11.4 µM | 7.5 µM | 1.4 µM | 2.16 µM | 1.38 µM | 1.78 µM
COc1cccc(-c2cc(C(=O)Nc3cc4ccc(OC5CNC[C@@H](O)[C@H]5O)c(OC)c4oc3=O)ccc2OC)c1 (stereo partly drawn) | 11.4 µM | 11.8 µM | 21.7 µM | 11.6 µM | 8.98 µM | 14.4 µM | 10.2 µM | 12.2 µM
CNCCOc1ccc2cc(NC(=O)c3ccc(OC)c(-c4cccc(OC)c4)c3)c(=O)oc2c1C | 25.6 µM | 37.4 µM | 21.9 µM | 35.1 µM | 5.36 µM | 14 µM | 9.8 µM | > 100 µM
COc1cccc(-c2cc(C(=O)Nc3cc4ccc(O[C@H]5C[C@H](O)CO5)c(C)c4oc3=O)ccc2OC)c1 | 21.4 µM | 12.7 µM | 6.9 µM | 24.1 µM | 35.2 µM | 10.1 µM | > 100 µM | 3.72 µM
COc1cccc(-c2cc(C(=O)Nc3cc4ccc(OC5C=CCNC5)c(C)c4oc3=O)ccc2OC)c1 (stereo not drawn) | 5.41 µM | 2.94 µM | 6.54 µM | 3.4 µM | 1.61 µM | 4.4 µM | 1.73 µM | 4.27 µM
COc1cccc(-c2cc(C(=O)Nc3cc4ccc(O[C@@H]5O[C@H](CO)C[C@@H](O)[C@H]5O)c(C)c4oc3=O)ccc2OC)c1 | 10.7 µM | 9.6 µM | 5.7 µM | 5.8 µM | 9.59 µM | 4.58 µM | 11.1 µM | 3.23 µM
COc1cccc(-c2cc(C(=O)Nc3cc4cc(OC)c(OC5CN(C)C[C@@H](O)[C@H]5O)c(C)c4oc3=O)ccc2OC)c1 (stereo partly drawn) | 5.73 µM | 2.81 µM | 12.8 µM | 24.5 µM | 2.77 µM | 4.17 µM | 2.01 µM | 4.69 µM
COc1cccc(-c2cc(C(=O)Nc3cc4cc(OC)c(OC5CCCN(C)C5)c(C)c4oc3=O)ccc2OC)c1 (stereo not drawn) | 5.86 µM | 2.67 µM | 13.2 µM | 19.1 µM | 1.49 µM | 6.86 µM | 1.41 µM | 10.5 µM
COc1cccc(-c2cc(C(=O)Nc3cc4ccc(OC5CCNCC5)c(OC)c4oc3=O)ccc2OC)c1 | 16.4 µM | 2.14 µM | 10.9 µM | 12.6 µM | 1.79 µM | 8.47 µM | 3.23 µM | 10.8 µM
COc1cccc(-c2cc(C(=O)Nc3cc4ccc(OC5CCCN(C(C)=O)C5)c(C)c4oc3=O)ccc2OC)c1 (stereo not drawn) | 20.9 µM | 12.4 µM | 22.4 µM | 15.1 µM | > 50 µM | 3.42 µM | > 50 µM | 1.23 µM
COc1cccc(-c2cc(C(=O)Nc3cc4cc(OC)c(OC5CCN(C)CC5)c(C)c4oc3=O)ccc2OC)c1 | 3.74 µM | 36.7 µM | 1.54 µM | 1.84 µM | 1.19 µM | 2.84 µM | 1.79 µM | 4.17 µM
COc1cccc(-c2cc(C(=O)Nc3cc4ccc(OC(C)=O)c(C)c4oc3=O)ccc2OC)c1 | 2.14 µM | 2.3 µM | 1.67 µM | 12.6 µM | 0.98 µM | 2.85 µM | 1.4 µM | 1.5 µM
COc1cccc(-c2cc(C(=O)Nc3cc4cc(OC)c(OC5C=CCNC5)c(C)c4oc3=O)ccc2OC)c1 (stereo not drawn) | 5.41 µM | 2.86 µM | 5.9 µM | 11.6 µM | 1.21 µM | 3.57 µM | 1.68 µM | 5.4 µM
COc1cccc(-c2cc(C(=O)Nc3cc4ccc(OC5C=CCN(C)C5)c(OC)c4oc3=O)ccc2OC)c1 (stereo not drawn) | 1.48 µM | 6.47 µM | 2.36 µM | 1.94 µM | 3.42 µM | 0.98 µM | 1.65 µM | 0.36 µM
COc1cccc(-c2cc(C(=O)Nc3cc4ccc(OC5C=CCNC5)c(OC)c4oc3=O)ccc2OC)c1 (stereo not drawn) | 5.49 µM | 3.41 µM | 5.97 µM | 6.71 µM | 3.07 µM | 4.88 µM | 1.43 µM | 6.45 µM
COc1cccc(-c2cc(C(=O)Nc3cc4ccc(OC5CC(C)(C)C[C@@H](O)[C@H]5O)c(C)c4oc3=O)ccc2OC)c1 (stereo partly drawn) | 3.47 µM | 15.9 µM | 18.8 µM | 8.5 µM | > 100 µM | 2.49 µM | > 100 µM | 1.24 µM
COc1cccc(-c2cc(C(=O)Nc3cc4ccc(OC5CCN(C)CC5)c(OC)c4oc3=O)ccc2OC)c1 | 6.14 µM | 0.41 µM | 13.1 µM | 13.1 µM | 0.97 µM | 3.71 µM | 1.39 µM | 4.75 µM
COc1cccc(-c2cc(C(=O)Nc3cc4cc(OC)c(OC5C=CCN(C)C5)c(C)c4oc3=O)ccc2OC)c1 (stereo not drawn) | 31.5 µM | 6.14 µM | 16.4 µM | 18.4 µM | 1.96 µM | 3.87 µM | 5.27 µM | 4.49 µM
COc1cccc(-c2cc(C(=O)Nc3cc4cc(OC)c(OC5CCNCC5)c(C)c4oc3=O)ccc2OC)c1 | 5.75 µM | 1.84 µM | 14.6 µM | 10.9 µM | 1.2 µM | 4.02 µM | 2.82 µM | 5.27 µM
COc1cccc(-c2cc(C(=O)Nc3cc4ccc(OC5CCCNC5)c(OC)c4oc3=O)ccc2OC)c1 (stereo not drawn) | 14.7 µM | 0.64 µM | 12.8 µM | 12.7 µM | 2.61 µM | 10.4 µM | 3.29 µM | 12.7 µM
COc1cccc(-c2cc(C(=O)Nc3cc4ccc(O[C@@H]5OCCC[C@@H](O)[C@H]5O)c(C)c4oc3=O)ccc2OC)c1 | 18.5 µM | > 50 µM | 22.9 µM | 7.4 µM | 2.38 µM | – | > 100 µM | > 100 µM
